For assay [1], the system named is Zone of skin. Put plainly: Melanotropic activity in frog skin assessed as skin darkening at 6 ng relative to beta-c1-MSH. The class given is functional, Anura. In short, it runs like this:
(§1)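 Skin-darkening activity of the synthetic peptides measured in vitro on isolated frog skin.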

Assay [2] is described as follows: Lipolytic activity in isolated rabbit fat cells assessed as glycerol production per gram of cells at 37 ng measured every hour relative to beta-c1-MSH. The class given is functional, Oryctolagus cuniculus.
A short description of assay [3]: Lipolytic activity in isolated rabbit fat cells assessed as glycerol production per gram of cells at 37 ng measured every hour. The class given is functional, Oryctolagus cuniculus.
Assay [4] deals with Zone of skin. Nature of the assay: Melanotropic activity in frog skin assessed as skin darkening at 18 ng relative to control. It counts as functional, Anura. In short, it runs like this: as §1
The test system of assay [5] is Zone of skin. Put plainly: Melanotropic activity in frog skin assessed as skin darkening at 6 ng relative to control. It counts as functional, Anura. In outline: as §1
Assay [6] is described as follows: Lipolytic activity in isolated rabbit fat cells assessed as glycerol production per gram of cells at 111 ng measured every hour. The class given is functional, Oryctolagus cuniculus.
Assay [7] in a line: Lipolytic activity in isolated rabbit fat cells assessed as glycerol production per gram of cells at 66 ng measured every hour. The class given is functional, Oryctolagus cuniculus.
The nature of assay [8]: Lipolytic activity in isolated rabbit fat cells assessed as glycerol production per gram of cells at 22 ng measured every hour. The class given is functional, Oryctolagus cuniculus.
In assay [9] the test system is Zone of skin. Put plainly: Melanotropic activity in frog skin assessed as skin darkening at 2.7 ng relative to control. It counts as functional, Anura. In outline:
as §1

The test system of assay [10] is Zone of skin. Nature of the assay: Melanotropic activity in frog skin assessed as skin darkening at 8.1 ng relative to control. The class given is functional, Anura. In short, it runs like this: as §1
The test system of assay [11] is Zone of skin. Put plainly: Melanotropic activity in frog skin assessed as skin darkening at 2.7 ng relative to beta-b-MSH. It counts as functional, Anura. In short, it runs like this: as §1
The nature of assay [12]: Lipolytic activity in isolated rabbit fat cells assessed as glycerol production per gram of cells at 22 ng measured every hour relative to beta-b-MSH. The class given is functional, Oryctolagus cuniculus.
For assay [13], the system named is Zone of skin. Put plainly: Melanotropic activity in frog skin assessed as skin darkening at 6.9 ng relative to control. It counts as functional, Anura. In short, it runs like this:
as §1

Assay [14] concerns Zone of skin. Put plainly: Melanotropic activity in frog skin assessed as skin darkening at 2.3 ng relative to control. It counts as functional, Anura. In outline:
as §1

Assay [15] deals with Zone of skin. Nature of the assay: Melanotropic activity in frog skin assessed as skin darkening at 2.6 ng relative to beta-b-MSH. It counts as functional, Anura. In outline:
as §1

Assay [16] has as its system Zone of skin. Put plainly: Melanotropic activity in frog skin assessed as skin darkening at 2.6 ng relative to control. It counts as functional, Anura. In short, it runs like this:
as §1

The test system of assay [17] is Zone of skin. Nature of the assay: Melanotropic activity in frog skin assessed as skin darkening at 7.8 ng relative to control. The class given is functional, Anura. In short, it runs like this: as §1
A short description of assay [18]: Lipolytic activity in isolated rabbit fat cells assessed as glycerol production per gram of cells at 1100 ng measured every hour relative to beta-c1-MSH. The class given is functional, Oryctolagus cuniculus.
Assay [19] in a line: Lipolytic activity in isolated rabbit fat cells assessed as glycerol production per gram of cells at 3300 ng measured every hour. It counts as functional, Oryctolagus cuniculus.
Assay [20] can be described thus: Lipolytic activity in isolated rabbit fat cells assessed as glycerol production per gram of cells at 1100 ng measured every hour. The class given is functional, Oryctolagus cuniculus.
Assay [21] concerns Zone of skin. Nature of the assay: Melanotropic activity in frog skin assessed as skin darkening at 9 ng relative to control. The class given is functional, Anura. In short, it runs like this: as §1
Assay [22] deals with Zone of skin. Nature of the assay: Melanotropic activity in frog skin assessed as skin darkening at 3 ng relative to control. It counts as functional, Anura. In outline: as §1

Where a SMILES comes first, the peptide text is derived from it. The star is where a group is joined. For = O=C*

Take `CSCC[C@H](NC(=O)[C@H](CCCCN)NC(=O)[C@H](Cc1ccc(O)cc1)NC(=O)[C@@H]1CCCN1C(=O)CNC(=O)CNC(=O)[C@@H](N)CC(=O)O)C(=O)N[C@@H](CCC(N)=O)C(=O)N[C@@H](Cc1cnc[nH]1)C(=O)N[C@@H](Cc1ccccc1)C(=O)N[C@@H](CCCNC(=N)N)C(=O)N[C@@H](Cc1cn(C=O)c2ccccc12)C(=O)NCC(=O)N[C@@H](CO)C(=O)N1CCC[C@H]1C(=O)N1CCC[C@H]1C(=O)N[C@@H](CCCCN)C(=O)N[C@@H](CC(=O)O)C(=O)O` (H-DGGPYKMQHFRW(For)GSPPKD-OH): the Activity in the assay with Zone of skin [1] was determined as 39.7%; in [2] it was 10.2%; in assay [3], 1.09 µmol; with Zone of skin [4], 52.4%; in the assay with Zone of skin [5] it was 32.8%; in assay [6] it was 2.05 µmol.
In the case of `CSCC[C@H](NC(=O)[C@H](CCCCN)NC(=O)[C@H](Cc1ccc(O)cc1)NC(=O)[C@@H]1CCCN1C(=O)CNC(=O)[C@H](CO)NC(=O)[C@@H](N)CC(=O)O)C(=O)N[C@@H](CCC(=O)O)C(=O)N[C@@H](Cc1cnc[nH]1)C(=O)N[C@@H](Cc1ccccc1)C(=O)N[C@@H](CCCNC(=N)N)C(=O)N[C@@H](Cc1c[nH]c2ccccc12)C(=O)NCC(=O)N[C@@H](CO)C(=O)N1CCC[C@H]1C(=O)N1CCC[C@H]1C(=O)N[C@@H](CCCCN)C(=O)N[C@@H](CC(=O)O)C(=O)O` (stereo in doubt; form 1), the Activity in [7] was determined as 3.61 µmol; in assay [8], 1.18 µmol; in assay [2], 40.2%; in the assay with Zone of skin [9], 30.1%; in [3], 1.78 µmol; in the assay with Zone of skin [10], 49.6%. The Activity in the assay on Zone of skin [11] was found to be 120.2%; in assay [6], 2.96 µmol; in [12] it was 95.5%.
With `CSCC[C@H](NC(=O)[C@H](CCCCN)NC(=O)[C@H](Cc1ccc(O)cc1)NC(=O)[C@@H]1CCCN1C(=O)CNC(=O)[C@H](CO)NC(=O)[C@@H](N)CC(=O)O)C(=O)N[C@@H](CCC(=O)O)C(=O)N[C@@H](Cc1cnc[nH]1)C(=O)N[C@@H](Cc1ccccc1)C(=O)N[C@@H](CCCNC(=N)N)C(=O)N[C@@H](Cc1c[nH]c2ccccc12)C(=O)NCC(=O)N[C@@H](CO)C(=O)N1CCC[C@H]1C(=O)N1CCC[C@H]1C(=O)N[C@@H](CCCCN)C(=O)N[C@@H](CC(=O)O)C(=O)O` (stereo in doubt; form 2), the Activity in [7] was 3.76 µmol; in assay [8], 1.38 µmol; in the assay with Zone of skin [13], 44.6%; in the assay with Zone of skin [14], 29.1%.
As for H-DEGPYKMEHFRWGSPPKD-OH, the Activity in assay [7] amounted to 3.49 µmol; in [8] it was 1.62 µmol; with Zone of skin [15], 355.6%; in the assay with Zone of skin [16], 49.6%; in assay [12], 102.4%; in the assay with Zone of skin [17] it was 69.8%.
Turning to H-DGGPYKMQHFRFGSPPKD-OH, the Activity is 28% in the assay with Zone of skin [1]; 0.006% in [18]; 1.63 µmol in assay [19]; 1.29 µmol in [20]; 38.2% with Zone of skin [4]; 26.2% in the assay with Zone of skin [5].
For H-DGGPYKMQHFRWGSPPKD-OH, the Activity in the assay on Zone of skin [21] is 63.5%; in assay [3], 2.94 µmol; in the assay with Zone of skin [4], 71%; in the assay with Zone of skin [5], 62%; in assay [6] it was 3.6 µmol; in the assay with Zone of skin [22] it was 32.7%.
In the case of H-DGGPYKMQHGRWGSPPKD-OH, the Activity in the assay on Zone of skin [1] is 0.8%; in [18], 0.001%; in assay [19] it was 0.37 µmol; in [20], 0.19 µmol; with Zone of skin [4] it was 7.8%; in the assay with Zone of skin [5] it was 5.5%.
Take H-DGGPYKMRHFRWGSPPKD-OH: the Activity with Zone of skin [1] was found to be 10.5%; in [2], 34.2%; in [3], 1.73 µmol; in the assay with Zone of skin [4], 24.6%; with Zone of skin [5], 17.1%; in assay [6], 3.12 µmol.

Values taken from ChEMBL document CHEMBL3244422, “Synthesis and biological activity of beta-melanotropins and analogues” (1977).
